{
  "source": "ChEMBL document CHEMBL4017514",
  "about": "“Discovery of Novel Macrocyclic Hedgehog Pathway Inhibitors Acting by Suppressing the Gli-Mediated Transcription” (J Med Chem, 2017)",
  "key": {"Mus musculus [1]": {"species_on_record": "Mus musculus", "assay": "Inhibition of hedgehog signaling pathway in mouse Light2 cells in Shh conditioned medium at 1 uM by Gli-luciferase reporter gene assay relative to control", "type": "cell-based"}, "Mus musculus [2]": {"species_on_record": "Mus musculus", "assay": "Inhibition of hedgehog signaling pathway in mouse Shh Light2 cells harboring Gli2 plasmid assessed as reduction in Gli2-mediated transcriptional activity by luciferase reporter gene assay", "type": "cell-based"}, "Mus musculus [3]": {"species_on_record": "Mus musculus", "assay": "Inhibition of hedgehog signaling pathway in mouse NIH/3T3 cells harboring sufu shRNA assessed as downregulation of Gli1 mRNA expression at 300 nM by RT-qPCR analysis", "type": "cell-based"}, "Mus musculus [4]": {"species_on_record": "Mus musculus", "assay": "Inhibition of hedgehog signaling pathway in mouse NIH/3T3 cells assessed as downregulation of Shh-induced Gli1 mRNA expression levels at 300 nM after 36 hrs by RT-qPCR analysis", "type": "cell-based", "procedure,_shortened": "(§1)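 NIH-3T3 or C3H10T1/2 cells treated as indicated for 36 h, then collected for RT-qPCR of Gli1 and ptch1 mRNA. Data given as mean ± SD.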"}, "Homo sapiens": {"species_on_record": "Homo sapiens", "assay": "Inhibition of TNFalpha-induced NFkappaB activation in HEK293 cells at 1 uM after 24 hrs by dual luciferase reporter gene assay", "type": "cell-based", "procedure,_shortened": "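HEK293 cells carrying NF-κB firefly reporter plus Renilla, stimulated with TNF-α and treated for 24 h. Cells lysed for dual luciferase assay, firefly signal normalized to Renilla. Data given as mean ± SD.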"}, "Mus musculus [5]": {"species_on_record": "Mus musculus", "assay": "Inhibition of hedgehog signaling pathway in mouse NIH/3T3 cells assessed as reduction in edogenous expression of Gli1 protein by immunoblot analysis", "type": "cell-based", "procedure,_shortened": "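NIH-3T3 cells cultured in 10% FBS were exposed to compound at various concentrations for 24 h. Endogenous Gli1 and Gli2 detected by Western blot.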"}, "Mus musculus [6]": {"species_on_record": "Mus musculus", "assay": "Inhibition of hedgehog signaling pathway in mouse C3H10T1/2 cells assessed as downregulation of Shh-induced ptch1 mRNA expression levels at 300 nM after 36 hrs by RT-qPCR analysis", "type": "cell-based", "procedure,_shortened": "as §1"}, "Mus musculus [7]": {"system": "Mus musculus", "assay": "Downregulation of Gli1 mRNA expression level in athymic nude mouse implanted with mouse Ptch+/- p53-/- medulloblastoma cells at 25 to 50 mg/kg, ip bid for 15 consecutive days measured after 4 hrs of last dosage by RT-qPCR analysis", "type": "functional, organism-based", "procedure,_shortened": "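Same allograft model (n = 5), dosed ip twice daily for 15 days in 0.5% methylcellulose/0.2% Tween-80 suspension. Tumors harvested 4 h after the last dose. Gli1 and ptch1 mRNA quantified by RT-qPCR. Data given as mean ± SD.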"}, "Mus musculus [8]": {"species_on_record": "Mus musculus", "assay": "Inhibition of hedgehog signaling pathway in mouse NIH/3T3 cells hoarboring Gli2 plasmid assessed as reduction in ectopic expression of Gli2 protein at 50 to 1000 nM by immunoblot analysis", "type": "cell-based"}, "[9]": {"target": "Bromodomain-containing protein 4 (Homo sapiens) (UniProt O60885)", "assay": "Inhibition of BRD4 (unknown origin) at 10 uM"}, "Mus musculus [10]": {"species_on_record": "Mus musculus", "assay": "Inhibition of hedgehog signaling pathway in mouse Light2 cells harboring wild type Smo after 36 hrs by Gli luciferase activity", "type": "cell-based", "procedure,_shortened": "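Light II cells (NIH-3T3 stably carrying Gli-responsive firefly luciferase and Renilla vector) transfected with wild-type, D473H or W535L Smo plasmid. Exposed to compound for 36 h, then dual luciferase assay with firefly/Renilla normalization. IC50 derived and given as mean ± SD.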"}, "Mus musculus [11]": {"species_on_record": "Mus musculus", "assay": "Inhibition of hedgehog signaling pathway in mouse NIH/3T3 cells hoarboring Gli1 plasmid assessed as reduction in ectopic expression of Gli1 protein at 50 to 1000 nM by immunoblot analysis", "type": "cell-based"}, "Mus musculus [12]": {"species_on_record": "Mus musculus", "assay": "Inhibition of hedgehog signaling pathway in mouse NIH/3T3 cells harboring sufu shRNA assessed as downregulation of ptch1 mRNA expression at 300 nM by RT-qPCR analysis", "type": "cell-based"}, "[13]": {"target": "T1, Zinc finger protein GLI1 (Homo sapiens) (UniProt P08151)", "T1 sequence (whole entry)": "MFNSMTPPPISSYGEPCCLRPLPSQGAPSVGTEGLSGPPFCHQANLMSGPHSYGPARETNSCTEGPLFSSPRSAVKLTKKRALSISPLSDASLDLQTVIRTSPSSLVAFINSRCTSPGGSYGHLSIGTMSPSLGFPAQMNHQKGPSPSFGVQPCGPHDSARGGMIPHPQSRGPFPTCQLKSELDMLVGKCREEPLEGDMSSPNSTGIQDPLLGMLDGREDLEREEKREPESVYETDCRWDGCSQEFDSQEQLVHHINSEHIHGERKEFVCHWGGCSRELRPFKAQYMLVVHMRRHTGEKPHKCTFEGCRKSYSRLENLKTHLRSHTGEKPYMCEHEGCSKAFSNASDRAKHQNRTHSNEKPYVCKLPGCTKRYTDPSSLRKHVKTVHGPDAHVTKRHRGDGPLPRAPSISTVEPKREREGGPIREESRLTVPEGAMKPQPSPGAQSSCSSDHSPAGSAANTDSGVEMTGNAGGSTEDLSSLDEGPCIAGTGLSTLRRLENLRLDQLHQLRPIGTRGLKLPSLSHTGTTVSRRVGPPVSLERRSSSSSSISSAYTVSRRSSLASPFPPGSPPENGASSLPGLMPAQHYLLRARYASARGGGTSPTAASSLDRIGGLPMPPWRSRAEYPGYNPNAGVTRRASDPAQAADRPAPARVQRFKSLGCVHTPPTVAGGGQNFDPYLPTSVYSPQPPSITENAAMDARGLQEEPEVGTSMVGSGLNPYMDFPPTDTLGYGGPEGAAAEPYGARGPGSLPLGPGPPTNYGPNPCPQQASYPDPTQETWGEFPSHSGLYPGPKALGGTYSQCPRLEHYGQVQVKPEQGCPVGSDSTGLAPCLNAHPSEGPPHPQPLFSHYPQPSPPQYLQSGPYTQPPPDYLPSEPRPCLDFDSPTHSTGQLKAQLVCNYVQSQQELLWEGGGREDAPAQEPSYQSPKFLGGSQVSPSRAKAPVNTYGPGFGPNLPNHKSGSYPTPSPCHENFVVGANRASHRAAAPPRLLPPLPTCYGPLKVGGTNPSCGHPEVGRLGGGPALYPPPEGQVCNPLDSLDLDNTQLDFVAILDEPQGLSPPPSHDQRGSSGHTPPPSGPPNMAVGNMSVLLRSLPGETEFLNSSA", "assay": "Inhibition of biotin-labeled Gli1binding sequence binding to Flag-tagged Gli1 (unknown origin) expressed in mouse NIH/3T3 cells at 1 uM by EMSA", "type": "cell-based", "procedure,_shortened": "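EMSA with biotin-labeled Gli-binding sequence from the twist1 promoter, probing Gli1 DNA binding. Unlabeled Gli-binding sequence served as competitor.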"}, "Mus musculus [14]": {"species_on_record": "Mus musculus", "assay": "Inhibition of hedgehog signaling pathway in mouse C3H10T1/2 cells assessed as downregulation of Shh-induced Gli1 mRNA expression levels at 300 nM after 36 hrs by RT-qPCR analysis", "type": "cell-based", "procedure,_shortened": "as §1"}, "Mus musculus [15]": {"species_on_record": "Mus musculus", "assay": "Inhibition of hedgehog signaling pathway in mouse Ptch+/- p53-/- medulloblastoma cells assessed as reduction in GLI1 mRNA expression at 3 uM by RT-qPCR analysis", "procedure,_shortened": "(§2)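 ptch+/−;p53−/− medulloblastoma cells kept in Neurobasal A/B-27 medium with EGF and bFGF, then treated. Gli1 and ptch1 mRNA measured by RT-qPCR. Data given as mean ± SD.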"}, "Mus musculus [16]": {"species_on_record": "Mus musculus", "assay": "Inhibition of hedgehog signaling pathway in mouse Ptch+/- p53-/- medulloblastoma cells assessed as reduction in ptch1 mRNA expression at 3 uM by RT-qPCR analysis", "procedure,_shortened": "as §2"}},
  "note": "Calls of active or inactive are those of the source. The calls are words filed in the database; no cut-off is given here.",
  "data": [
    {"molecule": "COc1ccc(CN2C[C@@H]3CN(S(=O)(=O)c4ccc(Cl)cc4)CC[C@@H]3Oc3c(NC(=O)C4CC4)cccc3C2=O)cc1", "note": "(racemic)", "values": [
      {"measurement": "inhibition", "setting": "Mus musculus [1]", "value": 97, "unit": "%"},
      {"measurement": "inhibition", "setting": "Mus musculus [2]", "value": "Dose-dependent effect"},
      {"measurement": "inhibition", "setting": "Mus musculus [3]", "value": "Active"},
      {"measurement": "inhibition", "setting": "Mus musculus [4]", "value": "Active"},
      {"measurement": "inhibition", "setting": "Homo sapiens", "value": "inactive"},
      {"measurement": "inhibition", "setting": "Mus musculus [5]", "value": "Dose-dependent effect"},
      {"measurement": "inhibition", "setting": "Mus musculus [6]", "value": "Active"},
      {"measurement": "Activity", "setting": "Mus musculus [7]", "value": "Active"},
      {"measurement": "inhibition", "setting": "Mus musculus [8]", "value": "Active"},
      {"measurement": "inhibition", "setting": "[9]", "value": "inactive"},
      {"measurement": "inhibition", "setting": "Mus musculus [10]", "value": "Dose-dependent effect"},
      {"measurement": "inhibition", "setting": "Mus musculus [11]", "value": "Active"},
      {"measurement": "inhibition", "setting": "Mus musculus [12]", "value": "Active"},
      {"measurement": "inhibition", "setting": "[13]", "value": "inactive"},
      {"measurement": "inhibition", "setting": "Mus musculus [14]", "value": "Active"},
      {"measurement": "inhibition", "setting": "Mus musculus [15]", "value": "Active"},
      {"measurement": "inhibition", "setting": "Mus musculus [16]", "value": "Active"}
    ]}
  ]
}
